# Assay results pooled from the literature.
# Cell line: MOLM-13
# Observed: cell growth or viability
Compound,technique,tested at,time,endpoint,value
CC(C)(C)[C@H](N)C(=O)Nc1ccccc1/N=c1\cc(-c2ccc3c(c2)OCCO3)oc2cc(F)ccc12,CCK-8,1 µM,,inhibition,6.65%
CONC(=O)c1cccc2c1cc(C)n2-c1nc2c(c(NCc3ccccc3)n1)CCCN2,,,72 h,IC50,1400 nM
Fc1ccc(Oc2ccc(Nc3ccc4ncc(OCC5CCNCC5)nc4c3)cc2)cc1,XTT,,7 days,EC50,1600 nM
CC(C)(C)c1cc(NC(=O)Nc2ccc(-c3cn4c(n3)sc3cc(OCCN5CCOCC5)ccc34)cc2)no1,,,72 h,GI50,9 nM
c1cc(N2CCCC2)ccc1-c1cc2ncc(OCC3CCNCC3)nc2cc1-c1ccc(N2CCCC2)cc1,XTT,,7 days,EC50,1700 nM
CN(C)CCNC(=O)c1ccc(-c2nc3ccc4[nH]ncc4c3c3c2CCCCC3)c(F)c1,,,72 h,GI50,51 nM
CC1(C)CCC(CN2CCN(c3ccc(C(=O)NS(=O)(=O)c4ccc(NCC5CCOCC5)c([N+](=O)[O-])c4)c(Oc4cnc5[nH]ccc5c4)c3)CC2)=C(c2ccc(Cl)cc2)C1,,,,GI50,10 nM
Nc1cccc(-c2ccc3ncc(OCC4CCNCC4)nc3c2)c1,XTT,,7 days,EC50,28300 nM
Cc1cc2c(C(N)=O)cccc2n1-c1nc2c(c(NCc3ccccc3)n1)CCCN2,,,72 h,IC50,800 nM
NCC(=O)Nc1ccccc1/N=c1\cc(-c2ccc3c(c2)OCO3)oc2ccccc12,CCK-8,1 µM,,inhibition,1.52%
c1cc(-c2cc3ncc(OCC4CCNCC4)nc3cc2-c2cccc(N3CCCCC3)c2)cc(N2CCCCC2)c1,XTT,,7 days,EC50,1400 nM
O=C(Nc1ccccc1/N=c1\cc(-c2ccc3c(c2)OCCO3)oc2cc(F)ccc12)N1CCOCC1,CCK-8,1 µM,,inhibition,2.91%
CN(C)CCNC(=O)c1ccc(-c2nc3ccc4[nH]ncc4c3c3c2CCCC3)c(F)c1,,,72 h,GI50,262 nM
NCCCC(=O)Nc1ccccc1/N=c1\cc(-c2ccc3c(c2)OCO3)oc2ccccc12,CCK-8,1 µM,,inhibition,0.08%
Cc1n[nH]c2ccc3nc(-c4ccc(C(=O)NCCN(C)C)cc4F)c4c(c3c12)CCCC4,,,72 h,GI50,47 nM
